“And” between values parts separate entries of the source, which are not always exact repeats. Equal entries are not always repeated.
How the values were obtained:
[1] = tested on: B16; test: Median survival time of […] melanocarcinoma cell line after a dose of 5 mg/kg administered intraperitoneally on Q01Dx01 treatment schedule; assay type: functional, Mus musculus; conditions: route intraperitoneal
Summary of the method: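 B16 melanocarcinoma: C57Bl/6 mice implanted sc with cell suspension on day 0; single ip dose in 0.15 M NaCl saline given on day 1. Median survival time was recorded in days, with toxicity taken as survivors on day 5. T/C% = treated MST/control MST × 100; >125% is considered significant.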

[2] = tested on: L1210; test: MST of treated animal over control when administered at a dose of 5 mg/kg intraperitoneally on Q01Dx09 treatment schedule in L1210 cell lines; assay type: functional, Mus musculus; conditions: route intraperitoneal
Summary of the method: (§1)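 L1210 leukaemia: DBA/2 mice inoculated ip with 10^5 cells on day 0, with ip drug in 0.15 M NaCl saline on the stated schedule. The read-out was median survival time in days, with toxicity taken as survivors on day 5. T/C% = treated MST/control MST × 100; >125% is considered significant.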

[3] = tested on: L1210; test: Concentration that decreases the growth rate of the L1210 cells by 50% after 48 hr of culture; assay type: functional; conditions: Mus musculus, L1210, 48 h; read-out: ID50 (the source's name)
Summary of the method: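 L1210 leukemia cells cultured with increasing drug concentrations for 48 h at 37 °C under 5% CO2. Percentage inhibition of control growth was fitted by least-squares linear regression against log dose, and the concentration lowering control growth by 50% was estimated from the regression equation.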

[4] = tested on: L1210; test: Median survival time of L1210 cell line after a dose of 20 mg/kg administered intraperitoneally on Q01Dx01 treatment schedule; assay type: functional, Mus musculus; conditions: route intraperitoneal; summary of the method: as §1
[5] = tested on: L1210; test: MST of treated animal over control when administered at a dose of 20 mg/kg intraperitoneally on Q01Dx01 treatment schedule in L1210 cell lines; assay type: functional, Mus musculus; conditions: route intraperitoneal; summary of the method: as §1
[6] = tested on: L1210; test: Median survival time of L1210 cell line after a dose of 10 mg/kg administered intraperitoneally on Q01Dx01 treatment schedule; assay type: functional, Mus musculus; conditions: route intraperitoneal; summary of the method: as §1
[7] = tested on: L1210; test: Median survival time of L1210 cell line after a dose of 10 mg/kg administered intraperitoneally on Q01Dx05 treatment schedule; assay type: functional, Mus musculus; conditions: route intraperitoneal; summary of the method: as §1
[8] = tested on: L1210; test: Median survival time of L1210 cell line after a dose of 15 mg/kg administered intraperitoneally on Q01Dx02 treatment schedule; assay type: functional, Mus musculus; conditions: route intraperitoneal; summary of the method: as §1
[9] = tested on: L1210; test: Number of survivors of L1210 cell line on day 5/ number of treated mice at a dose of 2ip injection of 10 mg/kg on Q01Dx02 treatment schedule; 10/10; assay type: functional, Mus musculus
[10] = tested on: P388; test: Number of survivors of P388 lymphocytic leukemia cell line on day 5/ number of treated mice at a dose of 3 ip injection of 10 mg/kg on Q04Dx03 treatment schedule; 10/10; assay type: functional, Mus musculus; conditions: route intraperitoneal
[11] = tested on: P388; test: Number of survivors of P388 lymphocytic leukemia cell line on day 5/ number of treated mice at a dose of 5 ip injection of 5 mg/kg on Q01Dx05 treatment schedule; 10/10; assay type: functional, Mus musculus; conditions: route intraperitoneal
[12] = tested on: P388; test: MST of treated animal over control when administered at a dose of 5 mg/kg intraperitoneally on Q01Dx05 treatment schedule; assay type: functional, Mus musculus; conditions: route intraperitoneal
Summary of the method: (§2)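 P388 leukaemia: DBA/2 mice inoculated with 10^6 cells on day 0; treatment began day 1 at the stated route and schedule. Drug was dissolved in 0.15 M NaCl saline. The read-out was median survival time (MST, days), with toxicity taken as survivors on day 5. T/C% = treated MST/control MST × 100; ≥125% is considered significant.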

[13] = tested on: P388; test: MST of treated animal over control when administered at a dose of 5 mg/kg intraperitoneally on Q01Dx09 treatment schedule; assay type: functional, Mus musculus; conditions: route intraperitoneal; summary of the method: as §2
[14] = tested on: P388; test: Number of survivors of P388 lymphocytic leukemia cell line on day 5/ number of treated mice at a dose of 1 i.p. injection of 20 mg/kg on Q01Dx01 treatment schedule; 10/10; assay type: functional, Mus musculus; conditions: route intraperitoneal
[15] = tested on: P388; test: Number of survivors of P388 lymphocytic leukemia cell line on day 5/ number of treated mice at a dose of 1 i.v. injection of 15 mg/kg on Q01Dx01 treatment schedule; 10/10; assay type: functional, Mus musculus; conditions: route intravenous
[16] = tested on: P388; test: Number of survivors of P388 lymphocytic leukemia cell line on day 5/ number of treated mice at a dose of 1 i.v. injection of 15 mg/kg on Q01Dx01 treatment schedule; 5/10; assay type: functional, Mus musculus; conditions: route intravenous
[17] = tested on: P388; test: Number of survivors of P388 lymphocytic leukemia cell line on day 5/ number of treated mice at a dose of 1 i.v. injection of 2.5 mg/kg on Q01Dx01 treatment schedule; 9/10; assay type: functional, Mus musculus; conditions: route intravenous
[18] = tested on: P388; test: Number of survivors of P388 lymphocytic leukemia cell line on day 5/ number of treated mice at a dose of 9 ip injection of 2.5 mg/kg on Q01Dx09 treatment schedule; 10/10; assay type: functional, Mus musculus; conditions: route intraperitoneal
[19] = tested on: P388; test: Number of survivors of P388 lymphocytic leukemia cell line on day 5/ number of treated mice at a dose of 9 ip injection of 5 mg/kg on Q01Dx09 treatment schedule; 10/10; assay type: functional, Mus musculus; conditions: route intraperitoneal
[20] = tested on: P388; test: Median survival time of P388 lymphocytic leukemia cell line after a dose of 10 mg/kg administered intraperitoneally on Q01Dx05 treatment schedule; assay type: functional, Mus musculus; conditions: route intraperitoneal; summary of the method: as §2
[21] = tested on: P388; test: Median survival time of P388 lymphocytic leukemia cell line after a dose of 10 mg/kg administered perorally on Q01Dx07 treatment schedule; assay type: functional, Mus musculus; conditions: route oral; summary of the method: as §2
[22] = tested on: P388; test: Median survival time of P388 lymphocytic leukemia cell line after a dose of 15 mg/kg administered intravenously on Q01Dx01 treatment schedule; assay type: functional, Mus musculus; conditions: route intravenous; summary of the method: as §2
[23] = tested on: P388; test: Median survival time of P388 lymphocytic leukemia cell line after a dose of 15 mg/kg administered perorally on Q01Dx07 treatment schedule; assay type: functional, Mus musculus; conditions: route oral; summary of the method: as §2
[24] = tested on: Salmonella typhimurium; test: Mutagenesis test was performed at 0.3 uM concentration in Salmonella Typhimurium TA 100; assay type: functional, Salmonella enterica subsp. enterica serovar Typhimurium
Summary of the method: (§3)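 Salmonella typhimurium his auxotrophs TA98 and TA100 were tested by liquid suspension without metabolic activation. Overnight Oxoid nutrient broth cultures were subcultured, grown 2 h, then exposed to drug for 5 h. Cells were washed, resuspended to A650 2.50, and plated in top agar (0.6% agar, 0.6% NaCl). His+ revertants per plate were counted after 48 h at 37 °C; values are means of three assays.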

[25] = tested on: Salmonella typhimurium; test: Mutagenesis test was performed at 0.7 uM concentration in Salmonella Typhimurium TA 98; assay type: functional, Salmonella enterica subsp. enterica serovar Typhimurium; summary of the method: as §3
[26] = tested on: Salmonella typhimurium; test: Mutagenesis test was performed at 10 uM concentration in Salmonella Typhimurium TA 100; assay type: functional, Salmonella enterica subsp. enterica serovar Typhimurium; summary of the method: as §3
[27] = tested on: Salmonella typhimurium; test: Mutagenesis test was performed at 20 uM concentration in Salmonella Typhimurium TA 98; assay type: functional, Salmonella enterica subsp. enterica serovar Typhimurium; summary of the method: as §3
[28] = tested on: Salmonella typhimurium; test: Mutagenesis test was performed at 40 uM concentration in Salmonella Typhimurium TA 100; assay type: functional, Salmonella enterica subsp. enterica serovar Typhimurium; summary of the method: as §3
[29] = tested on: Salmonella typhimurium; test: Mutagenesis test was performed at 4 uM concentration in Salmonella Typhimurium TA 100; assay type: functional, Salmonella enterica subsp. enterica serovar Typhimurium; summary of the method: as §3
[30] = tested on: Salmonella typhimurium; test: Mutagenesis test was performed at 4 uM concentration in Salmonella Typhimurium TA 98; assay type: functional, Salmonella enterica subsp. enterica serovar Typhimurium; summary of the method: as §3
[31] = tested on: Sarcoma-180; test: Number of survivors of sarcoma 180 cell line on day 5/ number of treated mice at a dose of 1 ip injection of 10 mg/kg on Q01Dx01 treatment schedule; 10/10; assay type: functional, Mus musculus; conditions: route intraperitoneal

`O=C1C(N2CC2)=C(N2CC2)C(=O)c2ncncc21` was tested, and the MST [1] was 15.7 days, the T/C [2] was 109% and the IC50 [3] was 0.02 µg/mL and 80 nM. It also gave an MST [4] of 9.4 days, a T/C [5] of 115% and an MST [6] of 9.4 days. The MST [7] was 9.1 days, the MST [8] was 9 days and the “Toxicity Survivors” value [9] was 10. The “Toxicity Survivors” value [10] was 10, the “Toxicity Survivors” value [11] was 10 and the T/C [12] was 138%. For the same compound, the T/C [13] was 148%, the “Toxicity Survivors” value [14] was 10 and the “Toxicity Survivors” value [15] was 10. For the same compound, the “Toxicity Survivors” value [16] was 5, the “Toxicity Survivors” value [17] was 9 and the “Toxicity Survivors” value [18] was 10. For the same compound, the “Toxicity Survivors” value [19] was 10, the MST [20] was 10.4 days and the MST [21] was 7.6 days. The MST [22] was 10.4 days, the MST [23] was 7.6 days and the Revertants/plate [24] was 76. The Revertants/plate [25] was 101, the Revertants/plate [26] was 97 and the Revertants/plate [27] was 98. For the same compound, the Revertants/plate [28] was 461, the Revertants/plate [29] was 87 and the Revertants/plate [30] was 81. For the same compound, the “Toxicity Survivors” value [31] was 10.
